{
  "source": "ChEMBL document CHEMBL4480455",
  "about": "“Anti-inflammatory Property of Imperatorin on Alveolar Macrophages and Inflammatory Lung Injury” (J Nat Prod, 2019)",
  "key": {"[1]": {"system": "Mus musculus", "assay": "Effect on morphological changes in lungs of C57BL/6 mouse at 4 mg/kg, ip administered for 3 days by H and E staining based microscopic analysis", "assay_type": "ADME, organism-based", "settings": "in vivo, 72 h", "outline": "(§1)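 Male C57BL/6 mice dosed i.p. for 3 days, then given zymosan (4 mg/kg, i.t.) or saline. Lungs harvested 24 h later. Right lung fixed in 10% formalin, embedded in paraffin, cut into 5 μm sections, stained with H&E or Masson's trichrome and examined by microscopy. Collagen also measured by hydroxyproline assay on lung lysates. Mean ± SD, n≥4.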"}, "[2]": {"system": "Mus musculus", "assay": "Antiinflammatory activity in zymosan induced C57BL/6 mouse model of lung injury assessed as reduction in immune cell infiltration at 4 mg/kg, ip pretreated for 3 days followed by zymosan challenge and measured after 24 hrs by H and E staining based microscopic analysis", "assay_type": "functional, organism-based", "outline": "as §1"}, "[3]": {"system": "Mus musculus", "assay": "Antiinflammatory activity in zymosan induced C57BL/6 mouse model of lung injury assessed as reduction in hypertrophic smooth muscle cells at 4 mg/kg, ip pretreated for 3 days followed by zymosan challenge and measured after 24 hrs by H and E staining based microscopic analysis", "assay_type": "functional, organism-based", "outline": "as §1"}, "[4]": {"system": "Mus musculus", "assay": "Antiinflammatory activity in zymosan induced C57BL/6 mouse model of lung injury assessed as reduction in thinkened basement membrane at 4 mg/kg, ip pretreated for 3 days followed by zymosan challenge and measured after 24 hrs by H and E staining based microscopic analysis", "assay_type": "functional, organism-based", "outline": "as §1"}, "[5]": {"system": "Mus musculus", "assay": "Antiinflammatory activity in zymosan induced C57BL/6 mouse model of lung injury assessed as reduction in subepithelial collagen deposition/fibrosis at 4 mg/kg, ip pretreated for 3 days followed by zymosan challenge and measured after 24 hrs by Masson's trichrome staining based microscopic analysis", "assay_type": "functional, organism-based", "outline": "as §1"}, "[6]": {"system": "Mus musculus", "assay": "Antiinflammatory activity in zymosan induced C57BL/6 mouse model of lung injury assessed as reduction in collagen deposition at 4 mg/kg, ip pretreated for 3 days followed by zymosan challenge and measured after 24 hrs by hydroxyproline assay", "assay_type": "functional, organism-based", "outline": "as §1"}, "[7]": {"system": "Mus musculus", "assay": "Antiinflammatory activity in zymosan induced C57BL/6 mouse model of lung injury assessed as reduction in wet to dry lung edema ratio at 4 mg/kg, ip pretreated for 3 days followed by zymosan challenge and measured after 24 hrs", "assay_type": "functional, organism-based", "outline": "(§2)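 Male C57BL/6 mice, 25–30 g. Dosed i.p. daily for 3 days, then zymosan 4 mg/kg in 40 μL saline given by intratracheal instillation. After 24 h, BALF collected with five 0.2 mL PBS washes and centrifuged. Supernatant assayed for PGE2 and total protein. Cells counted by hemocytometer, and ≥300 cells on stained smears scored for differential counts. Left lung weighed, dried at 48 °C for 48 h, reweighed for wet/dry ratio.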"}, "[8]": {"system": "Mus musculus", "assay": "Antiinflammatory activity in zymosan induced C57BL/6 mouse model of lung injury assessed as reduction in total protein level in BALF at 4 mg/kg, ip pretreated for 3 days followed by zymosan challenge and measured after 24 hrs", "assay_type": "functional, organism-based", "outline": "as §2"}, "[9]": {"system": "Mus musculus", "assay": "Antiinflammatory activity in zymosan induced C57BL/6 mouse model of lung injury assessed as reduction in PGE2 production in BALF at 4 mg/kg, ip pretreated for 3 days followed by zymosan challenge and measured after 24 hrs by ELISA", "assay_type": "functional, organism-based", "outline": "as §2"}, "[10]": {"system": "Mus musculus", "assay": "Antiinflammatory activity in zymosan induced C57BL/6 mouse model of lung injury assessed as reduction in immune cell infiltration in BALF at 4 mg/kg, ip pretreated for 3 days followed by zymosan challenge and measured after 24 hrs by Diff-Quick staining based assay", "assay_type": "functional, organism-based", "outline": "as §2"}, "[11]": {"organism": "Mus musculus", "assay": "Antiinflammatory activity in mouse MHS cells assessed as reduction in zymosan-induced iNOS mRNA expression preincubated for 30 mins followed by zymosan challenge and measured after 6 to 24 hrs by TRIzol reagent based qRT-PCR analysis", "assay_type": "functional, cell-based", "outline": "(§3)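 MH-S alveolar macrophages grown in RPMI 1640 with 10% FBS at 37 °C and 5% CO2. Cells pretreated for 30 min, then given zymosan 10 μg/mL for 6 h. mRNA measured by SYBR Green real-time PCR (95 °C 10 min; 42 cycles of 95 °C 10 s, 60 °C 60 s) with actin as reference. Normalized to control; mean ± SD, n≥3.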"}, "[12]": {"organism": "Mus musculus", "assay": "Antiinflammatory activity in mouse MHS cells assessed as reduction in zymosan-induced COX2 mRNA expression preincubated for 30 mins followed by zymosan challenge and measured after 6 to 24 hrs by TRIzol reagent based qRT-PCR analysis", "assay_type": "functional, cell-based", "outline": "as §3"}, "[13]": {"organism": "Mus musculus", "assay": "Antiinflammatory activity in mouse MHS cells assessed as reduction in zymosan-induced iNOS protein expression preincubated for 30 mins followed by zymosan challenge and measured after 6 to 24 hrs by Western blotting analysis", "assay_type": "functional, cell-based"}, "[14]": {"organism": "Mus musculus", "assay": "Antiinflammatory activity in mouse MHS cells assessed as reduction in zymosan-induced COX2 protein expression preincubated for 30 mins followed by zymosan challenge and measured after 6 to 24 hrs by Western blotting analysis", "assay_type": "functional, cell-based"}, "[15]": {"assay": "Antiinflammatory activity in mouse MHS cells assessed as reduction in zymosan-induced iNOS protein expression at 1.5 ug/ml preincubated for 30 mins followed by zymosan challenge and measured after 6 to 24 hrs by Western blotting analysis relative to control (reference value: 2.93 +/- 0.84)", "assay_type": "functional"}, "[16]": {"assay": "Antiinflammatory activity in mouse MHS cells assessed as reduction in zymosan-induced iNOS protein expression at 15 ug/ml preincubated for 30 mins followed by zymosan challenge and measured after 6 to 24 hrs by Western blotting analysis relative to control (reference value: 2.93 +/- 0.84)", "assay_type": "functional"}, "[17]": {"assay": "Antiinflammatory activity in mouse MHS cells assessed as reduction in zymosan-induced COX2 protein expression at 1.5 ug/ml preincubated for 30 mins followed by zymosan challenge and measured after 6 to 24 hrs by Western blotting analysis relative to control (reference value: 2.2 +/- 1.8)", "assay_type": "functional"}, "[18]": {"assay": "Antiinflammatory activity in mouse MHS cells assessed as reduction in zymosan-induced COX2 protein expression at 15 ug/ml preincubated for 30 mins followed by zymosan challenge and measured after 6 to 24 hrs by Western blotting analysis relative to control (reference value: 2.2 +/- 1.8)", "assay_type": "functional"}, "[19]": {"assay": "Effect on iNOS protein expression in mouse MHS cells at 15 ug/ml after 30 mins by Western blotting analysis relative to tubulin (reference value: 1)", "assay_type": "ADME, cell-based", "settings": "0.5 h"}, "[20]": {"assay": "Effect on COX2 protein expression in mouse MHS cells at 15 ug/ml after 30 mins by Western blotting analysis relative to tubulin (reference value: 1)", "assay_type": "ADME, cell-based", "settings": "0.5 h"}, "[21]": {"organism": "Mus musculus", "assay": "Antiinflammatory activity in mouse MHS cells assessed as reduction in zymosan-induced nitrite production at 1.5 to 15 ug/ml preincubated for 30 mins followed by zymosan challenge and measured after 6 to 24 hrs by Griess assay", "assay_type": "functional, cell-based", "outline": "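MH-S cells pretreated for 30 min, then given zymosan 10 μg/mL for 24 h. Supernatant nitrite reacted with equal volumes of 0.1% NED and 1% sulfanilamide in 5% phosphoric acid, 10 min in the dark. Absorbance read at 520 nm. Mean ± SD, n≥3.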"}},
  "note": "Active and inactive are the calls of the source. The calls are words filed in the database; no cut-off is given here.",
  "data": [
    {"molecule": "CC(C)=CCOc1c2occc2cc2ccc(=O)oc12", "note": "[PENTOSALEN]", "values": [
      {"measurement": "Activity", "setting": "[1]", "value": "Non-Toxic"},
      {"measurement": "Activity", "setting": "[2]", "value": "Active"},
      {"measurement": "Activity", "setting": "[3]", "value": "Active"},
      {"measurement": "Activity", "setting": "[4]", "value": "Active"},
      {"measurement": "Activity", "setting": "[5]", "value": "Active"},
      {"measurement": "Activity", "setting": "[6]", "value": "Active"},
      {"measurement": "Activity", "setting": "[7]", "value": "Active"},
      {"measurement": "Activity", "setting": "[8]", "value": "Active"},
      {"measurement": "Activity", "setting": "[9]", "value": "Active"},
      {"measurement": "Activity", "setting": "[10]", "value": "Active"},
      {"measurement": "Activity", "setting": "[11]", "value": "Dose-dependent effect"},
      {"measurement": "Activity", "setting": "[12]", "value": "Dose-dependent effect"},
      {"measurement": "Activity", "setting": "[13]", "value": "Dose-dependent effect"},
      {"measurement": "Activity", "setting": "[14]", "value": "Dose-dependent effect"},
      {"measurement": "fold change (FC)", "setting": "[15]", "value": 2.5},
      {"measurement": "fold change (FC)", "setting": "[16]", "value": 1.5},
      {"measurement": "fold change (FC)", "setting": "[17]", "value": 2.2},
      {"measurement": "fold change (FC)", "setting": "[18]", "value": 1.8},
      {"measurement": "fold change (FC)", "setting": "[19]", "value": 0.9},
      {"measurement": "fold change (FC)", "setting": "[20]", "value": 0.7},
      {"measurement": "Activity", "setting": "[21]", "value": "Active"}
    ]}
  ]
}
